High-throughput results deposited in PubChem BioAssay by several laboratories.
An excerpt weighted towards active compounds, which were near 2.6% of everything screened.
SIRT5 block: SIRT5 desuccinylase inhibitors, primary screen, biochemical, fluorescence imaging, single point, set 5; NAD-dependent protein deacylase sirtuin-5, mitochondrial (Homo sapiens), Q9NXA8; Purified SirT5, succinyl-peptide AMC, trypsin-coupled fluorescence; inhibition, % at 15 µM; hit rate 1.1% among 330,000; in the data active = inhibition above about 15%
Target sequence (Q9NXA8 whole entry, looked up): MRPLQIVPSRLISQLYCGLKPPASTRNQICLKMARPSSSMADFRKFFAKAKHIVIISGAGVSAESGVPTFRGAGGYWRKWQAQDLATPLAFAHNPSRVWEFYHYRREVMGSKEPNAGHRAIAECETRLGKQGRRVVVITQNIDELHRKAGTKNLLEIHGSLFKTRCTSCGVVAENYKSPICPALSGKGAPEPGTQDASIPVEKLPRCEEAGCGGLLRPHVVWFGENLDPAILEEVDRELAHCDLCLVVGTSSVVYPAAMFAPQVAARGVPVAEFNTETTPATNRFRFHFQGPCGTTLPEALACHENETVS
NSD2 inh: NSD2 histone methyltransferase inhibitors, primary screen, biochemical, AlphaScreen, single concentration, set 2; NSD2 peptide methylation, 120 min; inhibition, % at 12.5 µM; hit rate 0.54% among 310,000; AID 743445, 2014; in the data active = inhibition above about 50%
Casp6 inh: human caspase-6 inhibitors, primary screen, biochemical, VEID-R110 fluorescence, single point, set 2; purified caspase-6, Z-VEID-R110 cleavage fluorescence; inhibition, % at 12.5 µM; hit rate 0.53% among 350,000;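 active = mean inhibition across replicates at least about 35%, with every replicate also reaching that limit, limit read from the data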;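 also: 0% = median of neutral control wells and 100% = no fluorescence left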
FGF22 binding: binders of human FGF22 protein, primary screen, FGF22 synaptogenesis inhibitor project, biophysical, thermal shift, single point; activity (Tm shift, normalised), % at 9.99 µM; recombinant FGF22 thermal shift, SYPRO orange fluorescence; percent of sucrose octasulfate shift, DMSO zero; Fibroblast growth factor 22 (Homo sapiens), Q9HCT0; AID 651658, 2012; hit rate 1.5% among 340,000;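 active = mean Tm shift, scaled 0 neutral to 100 positive control, at about 1.3% or above, every replicate too, limit read from the data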
Target sequence (Q9HCT0 whole entry, looked up): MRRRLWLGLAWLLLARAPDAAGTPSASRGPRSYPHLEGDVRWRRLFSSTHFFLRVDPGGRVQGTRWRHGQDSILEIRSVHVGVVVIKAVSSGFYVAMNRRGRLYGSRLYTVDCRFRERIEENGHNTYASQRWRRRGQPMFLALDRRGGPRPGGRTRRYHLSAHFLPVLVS
UCH37 DUB inh: inhibitors of human UCH37 deubiquitinase, primary screen, biochemical, Ub-AMC cleavage, fluorescence | purified proteasome/UCH37 | inhibition, % (no concentration beside the values) | hit rate 0.33% among 330,000;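 active = mean inhibition over replicate wells above about 20%, limit read from the data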;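 also: 0% = compound-free wells with enzyme and 100% = wells lacking proteasome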
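Schedule: 30 min plus 25 min, room temperature / Material: human UCH37 within purified proteasomes / Technique: AMC fluorescence intensity at 355/460 nm / Buffer or medium: pH 7.4 Tris-HCl (50 mM) with ovalbumin, ATP-MgCl2, DTT / Controls: wells without proteasome as full block, compound-free enzyme plus substrate as uninhibited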
* = called active by the depositor.

`O=C(/C=C/NNC(=O)c1ccc(Cl)cc1)c1ccccc1` gave SIRT5 block -6, NSD2 inh 0, Casp6 inh 1, FGF22 binding 44* and UCH37 DUB inh 9.
Screening O=C(Cn1cncn1)NCCC(c1ccccc1)c1ccccc1 returned SIRT5 block -5, Casp6 inh -2 and UCH37 DUB inh 3.
For NC(=O)CCS(=O)(=O)CCN1CCCCC1 the results were NSD2 inh -1 and UCH37 DUB inh 2.
For N/C(=N\OC(=O)c1ccc2ccccc2c1)c1ccncc1 the results were SIRT5 block -7, NSD2 inh 10, Casp6 inh -1, FGF22 binding 1 and UCH37 DUB inh 1.
`COc1ccc(C(C)=NNC(=S)NCCc2ccccc2)cc1` gave UCH37 DUB inh 7.
Screening C[C@@H]1CN([C@H](C)CO)C(=O)c2cccc(NC(=O)NC3CCCCC3)c2O[C@@H]1CN(C)Cc1ccc(Cl)c(Cl)c1 returned SIRT5 block 14, Casp6 inh -1 and FGF22 binding 0.
Screening Cc1ccc(/C=C/c2nnc(-c3cccs3)o2)cc1 returned NSD2 inh 2 and UCH37 DUB inh -26.
For CCCCc1nnc(NC(=O)C2CCCO2)s1 (stereo not drawn) the results were NSD2 inh -1 and UCH37 DUB inh 1.
Screening CCN(Cc1ccccc1)S(=O)(=O)CCNC(=O)c1ccc(OC)cc1 returned SIRT5 block 35*, NSD2 inh 0, Casp6 inh 1, FGF22 binding 0 and UCH37 DUB inh 2.
Screening CCC(=O)c1ccc(OCC(=O)OCC(=O)c2cc(C)n(C)c2C)cc1 returned SIRT5 block -3, NSD2 inh 0, Casp6 inh 36*, FGF22 binding 0 and UCH37 DUB inh 1.
Cc1oc(-c2ccc3ccccc3c2)nc1CN(C)C(C)c1ccncn1 (stereo not drawn) was read as SIRT5 block -1, NSD2 inh -2, Casp6 inh -2, FGF22 binding 44* and UCH37 DUB inh -12.
`Cc1ccc(S(=O)(=O)Oc2cccc([N+](=O)[O-])c2)cc1` gave NSD2 inh 4, Casp6 inh 1, FGF22 binding 44* and UCH37 DUB inh 4.
For CCOc1ncccc1C(=O)Nc1nnc(C2CC2)s1 the results were SIRT5 block -7, NSD2 inh 0, Casp6 inh -2, FGF22 binding 44* and UCH37 DUB inh 5.
Screening CCOc1ccccc1N(CC(=O)Nc1ccc(OC)c(OC)c1)S(=O)(=O)c1ccccc1 returned SIRT5 block -2, NSD2 inh 1, Casp6 inh -1, FGF22 binding 0 and UCH37 DUB inh 4.
For C[C@H]1CN([C@@H](C)CO)C(=O)c2cc(NC(=O)CCC(F)(F)F)ccc2O[C@H]1CN(C)S(=O)(=O)c1ccc(F)cc1 the results were SIRT5 block 3, Casp6 inh 3 and FGF22 binding 0.
c1ccc(COc2ncnc3c2ncn3CCCNCc2cccs2)cc1 was read as Casp6 inh 3 and FGF22 binding 43*.
Screening CCCC#Cc1ccc2c(c1)O[C@@H](CN(C)CCC)[C@H](C)CN([C@@H](C)CO)S2(=O)=O returned SIRT5 block 0, Casp6 inh 0 and FGF22 binding 0.
`COc1ccc(-n2c(O)c(C=NC3CC3)c(=O)[nH]c2=O)cc1` gave NSD2 inh 0 and UCH37 DUB inh 1.
Screening CCOc1ccc2nc(NC(=O)CSc3ccc(Cl)cc3)sc2c1 returned NSD2 inh -4 and UCH37 DUB inh 2.
CCOc1ccccc1C(=O)NCC(=O)NCCc1ccc(S(N)(=O)=O)cc1 was read as SIRT5 block -6, NSD2 inh 38, Casp6 inh -2, FGF22 binding 0 and UCH37 DUB inh 2.
`Cc1ccccc1C1NC(=S)NC2=C1C(=O)CC(C)(C)C2` (stereo not drawn) gave SIRT5 block -2, Casp6 inh 1, FGF22 binding 43* and UCH37 DUB inh 5.
Screening COc1ccccc1NC(=S)N/N=C/c1cccc(C)c1 returned SIRT5 block -2, NSD2 inh 1, Casp6 inh -5 and FGF22 binding 1.
COc1ccc(CCNC(=O)c2cc(CC(C)C)on2)cc1OC was read as SIRT5 block 15*, Casp6 inh 0, FGF22 binding 0 and UCH37 DUB inh 4.
`Cn1c(=O)c(C(=O)CSc2ccccc2)c(N)n(Cc2ccccc2)c1=O` gave SIRT5 block 0, NSD2 inh -1, Casp6 inh 0, FGF22 binding 43* and UCH37 DUB inh 1.
Screening Cc1ccccc1-n1c(=S)[nH]c2nc3c(cc2c1=O)CCCC3 returned SIRT5 block -1, NSD2 inh -4, Casp6 inh -4, FGF22 binding 43* and UCH37 DUB inh 3.
`Nc1cccc(S(=O)(=O)c2ccc(N)c(N)c2)c1` gave SIRT5 block 0, NSD2 inh 1, Casp6 inh 2, FGF22 binding 43* and UCH37 DUB inh 0.
Screening COCc1cc(CN2CCCC(CNC(=O)c3ccc(F)cc3)C2)ccc1OC (stereo not drawn) returned NSD2 inh 7, Casp6 inh -2, FGF22 binding 0 and UCH37 DUB inh 5.
Screening CCOC(=O)C1CCN(C(=O)c2c(-c3ccccc3)noc2C)CC1 returned SIRT5 block -3, Casp6 inh -4, FGF22 binding 43* and UCH37 DUB inh 0.
`O=C(NNS(=O)(=O)c1ccccc1)c1ccc(O)cc1` gave SIRT5 block -1, NSD2 inh 2, Casp6 inh -1, FGF22 binding 0 and UCH37 DUB inh 3.
For CN(/C=C/C(=C\C=[N+](C)c1ccccc1)OCCCS(=O)(=O)[O-])c1ccccc1 the results were SIRT5 block 1, Casp6 inh 19, FGF22 binding 0 and UCH37 DUB inh 20*.
For N=C1CCC(=N)c2c1c(O)c1ccccc1c2O the results were NSD2 inh 66*.
